Data taken from ChEMBL document CHEMBL3877293, “Synthesis and Antineoplastic Evaluation of Novel Unsymmetrical 1,3,4-Oxadiazoles” (J Med Chem, 2016).

Tests used:
[1] = Antiproliferative activity against human HeLa cells after 72 hrs by XTT assay; assay type: functional, cell-based
How it was run: (§1)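 Cells plated at 1500–2000 per well by doubling time, treated after 24 h with a concentration series in six triplicate wells, and incubated 72 h without a medium change. XTT reagent was then added for 4 h at 37 °C and absorbance read at 490 nm. IC50 is the concentration halving absorbance versus untreated cells. Experiments run in triplicate.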

[2] = Antiproliferative activity against human MCF7 cells after 72 hrs by XTT assay; assay type: functional, cell-based; settings: MCF7, 72 h; how it was run: as §1

Row | Compound | IC50 [1] [µM] | IC50 [2] [µM]
1 | Cc1[nH]c2c(c1-c1nnc(-c3ccccc3)o1)Cc1cc(Cl)ccc1-2 | 4.5 | > 10
2 | Clc1ccc(Cc2nnc(-c3c[nH]c4c3Cc3ccccc3-4)o2)cc1 | > 10 | > 10
3 | Cc1[nH]c2c(c1-c1nnc(-c3ccccc3)o1)Cc1cc(C3CC3)ccc1-2 | 1.58 | 2.31
4 | Clc1ccc(-c2nnc(-c3c[nH]c4c3Cc3ccccc3-4)o2)cc1Cl | > 10 | > 10
5 | c1ccc2c(c1)Cc1c(-c3nnc(C4CCCCC4)o3)c[nH]c1-2 | > 10 | > 10
6 | Clc1ccc(-c2nnc(-c3c[nH]c4c3Cc3ccccc3-4)o2)cc1 | > 10 | > 10
7 | c1ccc(-c2nnc(-c3nn(-c4ccccc4)c4c3Cc3ccccc3-4)o2)cc1 | > 10 | 7.59
8 | Cc1ccc(Cc2nnc(-c3c[nH]c4c3Cc3ccccc3-4)o2)cc1 | > 10 | 4.25
9 | COc1cc(-c2nnc(-c3c[nH]c4c3Cc3ccccc3-4)o2)cc(OC)c1OC | > 10 | > 10
10 | Cc1[nH]c2c(c1-c1nnc(-c3ccccc3)o1)Cc1cc(Br)ccc1-2 | 0.51 | 4.26
11 | Cn1nc(-c2nnc(-c3ccccc3)o2)c2c1-c1ccccc1C2 | > 10 | > 10
12 | Cc1ccc2c(c1)Cc1c-2[nH]c(C)c1-c1nnc(-c2ccccc2)o1 | 5.3 | > 10
13 | CC(C)(C)c1ccc(-c2nnc(-c3c[nH]c4c3Cc3ccccc3-4)o2)cc1 | 3.4 | 9.5
14 | COc1ccc2c(c1)-c1[nH]c(C)c(-c3nnc(-c4ccccc4)o3)c1C2 | > 10 | > 10
15 | Clc1cccc(-c2nnc(-c3c[nH]c4c3Cc3ccccc3-4)o2)c1 | > 10 | > 10
16 | c1ccc(Cc2nnc(-c3c[nH]c4c3Cc3ccccc3-4)o2)cc1 | > 10 | > 10
